# According to ChEMBL document CHEMBL3046367, “Potent and specific bactericidal effect of juglone (5-hydroxy-1,4-naphthoquinone) on the fire blight pathogen Erwinia amylovora” (J Agric Food Chem, 2012):
# Calls of active or inactive are those of the source. The calls are words filed in the database; no cut-off is given here.
# Key:
# Erwinia amylovora [1] = test: Bactericidal activity against Erwinia amylovora 295/93 assessed as growth inhibition in King's B full medium measured at pH 7.2 after overnight incubation by suspension culture assay; type: functional
# Summary of the method: (§1)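 Growth inhibition in suspension culture in King's B medium (peptone, K2HPO4, MgSO4, glycerol; pH 7.2). Overnight culture diluted to OD600 0.2, compound added from stocks in ethanol or DMSO (up to 5% v/v) beside solvent controls; 28 °C, 200 rpm; OD600 read at 0–8 h every 2 h and at 15 or 24 h. MIC = lowest concentration giving complete growth inhibition after overnight incubation; at least triplicate.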
# Erwinia amylovora [2] = test: Bactericidal activity against Erwinia amylovora bv.4 assessed as growth inhibition after 10 min; type: functional; settings: bv.4, 10 min
# [3] = test system: Pectobacterium carotovorum; test: Bactericidal activity against Pectobacterium carotovorum NCPB 312 assessed as growth inhibition at pH 7.2 by suspension culture assay; type: functional; summary of the method: as §1
# Erwinia amylovora [4] = test: Bactericidal activity against Erwinia amylovora 295/93 assessed as growth inhibition at 10 uM preincubated for 1 hr with UV/visible light by suspension culture assay; type: functional, organism-based
# Summary of the method: (§2)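 1 mM stock in ethanol exposed for 1 h to bright sunlight (UV plus visible) or to sunlight behind a UV-blocking glass screen; dark-kept solution as control. Added at nominal 10 μM to growing E. amylovora suspension cultures; growth followed by OD600.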
# Erwinia amylovora [5] = test: Bactericidal activity against Erwinia amylovora 295/93 assessed as growth inhibition at 10 uM preincubated for 1 hr with visible light by suspension culture assay; type: functional, organism-based; summary of the method: as §2
# Erwinia piriflorinigrans = test: Bactericidal activity against Erwinia piriflorinigrans 5888 assessed as growth inhibition at pH 7.2 by suspension culture assay; type: functional; summary of the method: as §1
# Erwinia amylovora [6] = test: Bactericidal activity against 2x10^8 CFU/mL Erwinia amylovora 295/93 cells assessed as late restarting of growth from surviving cells at <10 uM by suspension culture assay; type: functional, organism-based
# Erwinia amylovora [7] = test: Bactericidal activity against mixture of two strains of Erwinia amylovora 295/93 and 763 inoculated in Malus x domestica cv. Gala flowers assessed as prevention of infection at 0.01 mM applied two times at 2 hr after bacterial exposure measured after 8 to 10 days by In vitro flower inoculation assay; type: functional, 295/93/763
# Summary of the method: (§3)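 Gala flowers (balloon stage, from greenhouse-forced potted trees) opened on 10% sucrose at 28 °C for 24 h, in series of 20. Each inoculated with 1 μL of a 1×10^7 CFU/mL mix of strains 295/93 and 763 on the styles. After 2 h, sprayed twice with 150 μL; water as negative control. Kept at 70% humidity and 22 °C, with a water-plus-fungicide spray at day 2. Infected flowers per series scored at 8–10 days; assay valid only if water controls reached ≥50% infection.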
# Erwinia amylovora [8] = test: Bactericidal activity against Erwinia amylovora 894 assessed as growth inhibition at pH 7.2 by suspension culture assay; type: functional; summary of the method: as §1
# Erwinia amylovora [9] = test: Bactericidal activity against Erwinia amylovora 363 assessed as growth inhibition at pH 7.2 by suspension culture assay; type: functional; summary of the method: as §1
# [10] = Activity of Agaricus bisporus (mushroom) tyrosinase assessed as drug oxidation by photometric analysis; type: ADME
# Erwinia amylovora [11] = test: Bactericidal activity against Erwinia amylovora 846 assessed as growth inhibition at pH 7.2 by suspension culture assay; type: functional; summary of the method: as §1
# Erwinia amylovora [12] = test: Bactericidal activity against Erwinia amylovora 237R assessed as growth inhibition at pH 7.2 by suspension culture assay; type: functional; summary of the method: as §1
# Erwinia pyrifoliae = test: Bactericidal activity against Erwinia pyrifoliae 4171 assessed as growth inhibition at pH 7.2 by suspension culture assay; type: functional; summary of the method: as §1
# Erwinia amylovora [13] = test: Bactericidal activity against Erwinia amylovora 657 assessed as growth inhibition at pH 7.2 by suspension culture assay; type: functional; summary of the method: as §1
# Erwinia amylovora [14] = test: Bactericidal activity against Erwinia amylovora 872 assessed as growth inhibition at pH 7.2 by suspension culture assay; type: functional; summary of the method: as §1
# Pantoea agglomerans = test: Bactericidal activity against Pantoea agglomerans 599 assessed as growth inhibition at pH 7.2 by suspension culture assay; type: functional; summary of the method: as §1
# Erwinia amylovora [15] = test: Bactericidal activity against Erwinia amylovora 513 assessed as growth inhibition at pH 7.2 by suspension culture assay; type: functional; summary of the method: as §1
# Erwinia amylovora [16] = test: Bactericidal activity against Erwinia amylovora 793 assessed as growth inhibition at pH 7.2 by suspension culture assay; type: functional; summary of the method: as §1
# Erwinia amylovora [17] = test: Bactericidal activity against Erwinia amylovora 782 assessed as growth inhibition at pH 7.2 by suspension culture assay; type: functional; summary of the method: as §1
# Bacillus subtilis = test: Bactericidal activity against Bacillus subtilis NCTC 10315 assessed as growth inhibition at pH 7.2 by suspension culture assay; type: functional; summary of the method: as §1
# Erwinia amylovora [18] = test: Bactericidal activity against Erwinia amylovora 295/93 at 10 uM after 30 min; type: functional, organism-based
# Summary of the method: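 Bactericidal versus bacteriostatic test: about 10^5 E. amylovora cells in suspension culture exposed to 10 μM for 30 min, then plated on King's B medium to check for surviving colonies.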
# Erwinia amylovora [19] = test: Bactericidal activity against Erwinia amylovora 627 assessed as growth inhibition at pH 7.2 by suspension culture assay; type: functional; summary of the method: as §1
# Erwinia tasmaniensis = test: Bactericidal activity against Erwinia tasmaniensis 37/10 assessed as growth inhibition at pH 7.2 by suspension culture assay; type: functional; summary of the method: as §1
# Erwinia amylovora [20] = test: Bactericidal activity against Erwinia amylovora 871 assessed as growth inhibition at pH 7.2 by suspension culture assay; type: functional; summary of the method: as §1
# Erwinia amylovora [21] = test: Bactericidal activity against Erwinia amylovora 562 assessed as growth inhibition at pH 7.2 by suspension culture assay; type: functional; summary of the method: as §1
# Erwinia amylovora [22] = test: Bactericidal activity against Erwinia amylovora 295/93 assessed as inhibition of bacterial growth under infection conditions in hrp gene expression inducing medium at pH 7.0 after overnight incubation by suspension culture assay; type: functional
# Summary of the method: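 E. amylovora 295/93 started at OD600 0.2, 28 °C with shaking, OD600 followed. MIC = lowest concentration completely inhibiting growth after overnight incubation, beside solvent controls.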
# Erwinia amylovora [23] = test: Bactericidal activity against Erwinia amylovora 295/93 assessed as growth inhibition at 2.5 uM at pH 4.0 to 8.0 by suspension culture assay; type: functional, organism-based
# Summary of the method: (§4)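 E. amylovora 295/93 grown in King's B medium brought to pH values between 4 and 8 with 1 M HCl or NaOH before sterilisation. Culture set to OD600 0.2, 28 °C, 200 rpm, OD600 monitored over time; solvent controls run in parallel.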
# Erwinia amylovora [24] = test: Bactericidal activity against Erwinia amylovora 295/93 assessed as growth inhibition at pH 4.5 after overnight incubation by suspension culture assay; type: functional; summary of the method: as §4
# Erwinia amylovora [25] = test: Bactericidal activity against Erwinia amylovora 797 assessed as growth inhibition at pH 7.2 by suspension culture assay; type: functional; summary of the method: as §1
# Escherichia coli = test: Bactericidal activity against Escherichia coli assessed as growth inhibition at pH 7.2 by suspension culture assay; type: functional; summary of the method: as §1
# Erwinia amylovora [26] = test: Bactericidal activity against Erwinia amylovora 893 assessed as growth inhibition at pH 7.2 by suspension culture assay; type: functional; summary of the method: as §1
# Erwinia amylovora [27] = test: Bactericidal activity against Erwinia amylovora 295/93 assessed as colony growth inhibition at 25 uM at pH 7.2 by plating assay in presence of 0.5 mg/l mushroom tyrosinase; type: functional, organism-based
# Erwinia amylovora [28] = test: Bactericidal activity against Erwinia amylovora 295/93 assessed as colony growth inhibition at 25 uM at pH 4.5 by plating assay in presence of 0.5 mg/l mushroom tyrosinase; type: functional, organism-based
# Erwinia amylovora [29] = test: Bactericidal activity against Erwinia amylovora 295/93 assessed as growth inhibition applied as spray solution; type: functional, organism-based
# Erwinia amylovora [30] = test: Bactericidal activity against Erwinia amylovora 792 assessed as growth inhibition at pH 7.2 by suspension culture assay; type: functional; summary of the method: as §1
# Erwinia billingiae = test: Bactericidal activity against Erwinia billingiae 6830 assessed as growth inhibition at pH 7.2 by suspension culture assay; type: functional; summary of the method: as §1
# Erwinia amylovora [31] = test: Bactericidal activity against Erwinia amylovora 385R assessed as growth inhibition at pH 7.2 by suspension culture assay; type: functional; summary of the method: as §1
# Pseudomonas fluorescens = test: Bactericidal activity against Pseudomonas fluorescens A506 assessed as growth inhibition at pH 7.2 by suspension culture assay; type: functional; summary of the method: as §1
# Erwinia amylovora [32] = test: Bactericidal activity against mixture of two strains of Erwinia amylovora 295/93 and 763 inoculated in Malus x domestica cv. Gala flowers assessed as prevention of infection at 0.06% applied two times at 2 hr after bacterial exposure measured after 8 to 10 days by In vitro flower inoculation assay; type: functional, 295/93/763; summary of the method: as §3
compound,measurement,setting,value
CC1=C(C)C(=O)C(C)=C(C)C1=O,MIC,Erwinia amylovora [1],inactive
COc1cc(O)c2c(c1)C(=O)c1cc(C)cc(O)c1C2=O,MIC,Erwinia amylovora [1],inactive
Cc1cc(O)c2c(c1)C(=O)c1cc(O)cc(O)c1C2=O,MIC,Erwinia amylovora [1],inactive
Cc1cc(O)c2c(c1)C(=O)c1cccc(O)c1C2=O,MIC,Erwinia amylovora [1],inactive
O=C(O)c1cc(O)c2c(c1)C(=O)c1cccc(O)c1C2=O,MIC,Erwinia amylovora [1],inactive
O=C1C(O)=C(C2=C(O)C(=O)c3ccccc3C2=O)C(=O)c2ccccc21,MIC,Erwinia amylovora [1],inactive
O=C1c2cccc(O)c2C(=O)c2c(O)cc(CO)cc21,MIC,Erwinia amylovora [1],inactive
O=C1c2ccccc2C(=O)c2c1cc(S(=O)(=O)O)c(O)c2O,MIC,Erwinia amylovora [1],inactive
O=C1c2ccccc2C(=O)c2c1ccc(O)c2O,MIC,Erwinia amylovora [1],inactive
O=C1c2ccccc2C(=O)c2ccccc21,MIC,Erwinia amylovora [1],inactive
O=C1C=CC(=O)C=C1 [BENZOQUINONE],MIC,Erwinia amylovora [2],10 µM
same,MIC,Erwinia amylovora [1],100 µM
O=C1C=CC(=O)c2c(O)cccc21 [JUGLONE],MIC,[3],500 µM
same,growth inhibition (GI),Erwinia amylovora [4],inactive
same,growth inhibition (GI),Erwinia amylovora [5],Active
same,MIC,Erwinia piriflorinigrans,500 µM
same,Activity,Erwinia amylovora [6],Active
same,Efficacy,Erwinia amylovora [7],67%
same,MIC,Erwinia amylovora [8],10 µM
same,MIC,Erwinia amylovora [9],20 µM
same,Activity,[10],Active
same,MIC,Erwinia amylovora [11],20 µM
same,MIC,Erwinia amylovora [12],10 µM
same,MIC,Erwinia pyrifoliae,20 µM
same,MIC,Erwinia amylovora [13],10 µM
same,MIC,Erwinia amylovora [14],20 µM
same,MIC,Pantoea agglomerans,500 µM
same,MIC,Erwinia amylovora [15],10 µM
same,MIC,Erwinia amylovora [16],10 µM
same,MIC,Erwinia amylovora [17],10 µM
same,MIC,Bacillus subtilis,50 µM
same,Activity,Erwinia amylovora [18],Active
same,MIC,Erwinia amylovora [19],20 µM
same,MIC,Erwinia tasmaniensis,500 µM
same,MIC,Erwinia amylovora [20],10 µM
same,MIC,Erwinia amylovora [21],10 µM
same,MIC,Erwinia amylovora [22],5 µM
same,growth inhibition (GI),Erwinia amylovora [23],inactive
same,MIC,Erwinia amylovora [24],2.5 µM
same,MIC,Erwinia amylovora [25],20 µM
same,MIC,Escherichia coli,1000 µM
same,MIC,Erwinia amylovora [26],10 µM
same,growth inhibition (GI),Erwinia amylovora [27],inactive
same,growth inhibition (GI),Erwinia amylovora [28],Active
same,growth inhibition (GI),Erwinia amylovora [29],Active
same,MIC,Erwinia amylovora [30],10 µM
same,MIC,Erwinia billingiae,1000 µM
same,MIC,Erwinia amylovora [31],10 µM
same,MIC,Erwinia amylovora [1],10 µM
same,MIC,Pseudomonas fluorescens,> 1000 µM
O=C1C=C(O)C(=O)c2ccccc21 [LAWSONE],MIC,Erwinia amylovora [1],2500 µM
CC1=CC(=O)c2ccccc2C1=O [MENADIONE],MIC,Erwinia amylovora [1],250 µM
O=C1C=CC(=O)c2c(O)ccc(O)c21 [NAPHTHAZALIN],MIC,Erwinia amylovora [1],10 µM
CC1=CC(=O)c2c(O)cccc2C1=O [PLUMBAGIN],MIC,Erwinia amylovora [1],100 µM
CC(C)=CC[C@@H](O)C1=CC(=O)c2c(O)ccc(O)c2C1=O [SHIKONIN],MIC,Erwinia amylovora [1],100 µM
CN[C@@H]1[C@H](O[C@H]2[C@H](O[C@H]3[C@H](O)[C@@H](O)[C@H](N=C(N)N)[C@@H](O)[C@@H]3N=C(N)N)O[C@@H](C)[C@]2(O)C=O)O[C@@H](CO)[C@H](O)[C@H]1O [STREPTOMYCIN],Efficacy,Erwinia amylovora [32],75%
same,MIC,Erwinia amylovora [1],10 µM
